Data on two compounds can be found in ChEMBL document CHEMBL1146021, “Calcium channel antagonists discovered by a multidisciplinary approach” (J Med Chem, 2006).

Assay [1] is filed under the species Cavia porcellus. Nature of the assay: Negative inotropic activity in guinea pig left atrium. It counts as functional. Conditions: Cardiac atrium. In outline:
(§1)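 Guinea-pig left atria driven at 1 Hz (0.6-0.8 ms pulses, about 50% threshold voltage) in PSS, 35 °C, pH 7.4, 95% O2/5% CO2. Isometric tension recorded. Cumulative concentrations 0.01-100 μM in DMSO (≤0.3%), each to steady state. Percent decrease in developed tension, n = 4-6. EC50 by Probit analysis.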

The species entered for assay [2] is Cavia porcellus. The experiment in a line: Vasorelaxant activity assessed as inhibition of calcium-induced contraction of potassium ion-depolarized guinea pig aortic strips. It counts as functional. Particulars: Aorta. In outline: (§2)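 Helicoidal guinea-pig aortic strips in aerated PSS at 35 °C, contracted with 80 mM KCl (K+ substituted for Na+). At plateau (about 45 min), compounds added cumulatively at 0.1-500 μM in DMSO vehicle. Relaxation measured isometrically. IC50 by Probit analysis, n = 6-8.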

Assay [3] is filed under the species Cavia porcellus. The experiment in a line: Vasorelaxant activity assessed as inhibition of calcium-induced contraction of potassium ion-depolarized guinea pig aortic strips at 500 uM. The format is functional, Aorta. Details: scale not given: the % may be the effect or the level left. Summed up: as §2
For assay [4], the species on record is Cavia porcellus. Nature of the assay: Negative chronotropic activity in guinea pig right atrium at 10 uM. The format is functional, Cardiac atrium. Summed up: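 Spontaneously beating guinea-pig right atria in PSS, 35 °C, pH 7.4, 95% O2/5% CO2. Cumulative concentrations 0.01-100 μM in DMSO (≤0.3% in bath), each to steady state. Rate decrease taken as percent of control (pretreatment 170-195 beats/min), n = 6-8. EC30 by Probit analysis.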

For assay [5], the species on record is Cavia porcellus. Nature of the assay: Negative inotropic activity in guinea pig left atrium at 1 uM. It counts as functional, Cardiac atrium. In outline:
as §1

The species named for assay [6] is Cavia porcellus. The experiment in a line: Negative inotropic activity in guinea pig left atrium at 500 uM. It counts as functional, Cardiac atrium.
The species entered for assay [7] is Cavia porcellus. Nature of the assay: Negative chronotropic activity in guinea pig right atrium at 500 uM. The format is functional, Cardiac atrium.
The species named for assay [8] is Cavia porcellus. Nature of the assay: Vasorelaxant activity assessed as inhibition of calcium-induced contraction of potassium ion-depolarized guinea pig aortic strips at 100 uM. It counts as functional, Aorta. Details: scale not given: the % may be the effect or the level left. In outline:
as §2

The term EC50 denotes the midpoint of the concentration-response curve. One may read the IC50 as the midpoint of a concentration-inhibition curve. Compound `C=CCN(c1ccccc1)S(=O)(=O)c1ccc(Cl)cc1` registered a half-maximal effective concentration (EC50) in the assay filed under Cavia porcellus [1] of 0.31 µM. Also, in the assay filed under Cavia porcellus [2], the IC50 was determined as 17.7 µM. The Activity in the assay listed under Cavia porcellus [3] is 54%; in the assay listed under Cavia porcellus [4] it was 5%; in the assay filed under Cavia porcellus [5], 73%.
On to `O=S(=O)(c1ccc(Cl)cc1)N(Cc1ccsc1)S(=O)(=O)c1ccc(Cl)cc1`, for which the Activity in the assay listed under Cavia porcellus [6] is recorded as 71%; in the assay filed under Cavia porcellus [7] it was 7%; in the assay listed under Cavia porcellus [8], 9%. This compound returned an EC50 in the assay listed under Cavia porcellus [1] of 2.55 µM.
